Results as given in ChEMBL document CHEMBL1130327, “Synthesis and antimalarial effects of phenothiazine inhibitors of a Plasmodium falciparum cysteine protease” (J Med Chem, 1997).

Assays:
Falcipain 2 = target: T1, Falcipain 2 (Plasmodium falciparum, UniProt Q9N6S8); test: Inhibition of falcipain activity; format: functional
T1 sequence (Q9N6S8 whole entry): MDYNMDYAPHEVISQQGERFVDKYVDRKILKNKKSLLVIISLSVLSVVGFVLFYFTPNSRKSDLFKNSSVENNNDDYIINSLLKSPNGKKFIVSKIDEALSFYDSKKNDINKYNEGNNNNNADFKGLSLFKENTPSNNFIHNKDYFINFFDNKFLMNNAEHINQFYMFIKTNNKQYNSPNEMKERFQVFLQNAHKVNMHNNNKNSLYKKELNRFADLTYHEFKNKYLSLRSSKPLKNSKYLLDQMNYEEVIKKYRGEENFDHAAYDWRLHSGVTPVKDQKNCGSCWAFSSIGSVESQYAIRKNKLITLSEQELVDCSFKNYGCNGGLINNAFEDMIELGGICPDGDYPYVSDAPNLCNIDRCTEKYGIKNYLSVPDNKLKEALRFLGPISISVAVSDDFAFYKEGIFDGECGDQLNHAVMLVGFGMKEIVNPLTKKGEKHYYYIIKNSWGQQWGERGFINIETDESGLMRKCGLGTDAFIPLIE
Summary of the method: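 Soluble parasite extract containing falcipain (30 nM) preincubated 30 min at room temperature with compound (100× DMSO stocks) and 10 mM DTT in 0.1 M sodium acetate, pH 5.5. Z-Phe-Arg-AMC then added to 50 μM final. Fluorescence (ex 380, em 460 nm) followed continuously for 30 min. Rates compared with DMSO controls. Multiple concentrations tested in duplicate or triplicate; IC50 extrapolated from % control activity curves.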

Plasmodium falciparum [1] = test: Inhibition of parasitaemia in [3H]hypoxanthine incorporation assay; format: functional, organism-based
Summary of the method: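 Ring-stage P. falciparum Itg2 cultures (300 μL) given compound from 100× DMSO stocks for 24 h. [3H]hypoxanthine then added (0.0144 μg, 1.2 μCi per well) for a further 18 h. Cells harvested onto glass-fiber filters and counted by scintillation. Uptake compared with 1% DMSO controls; IC50 extrapolated from % control curves.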

Hemozoin [2] = test: Inhibition of hemoglobin degradation as percentage of organisms with dark swollen food vacuoles; format: functional; parameters: scale not given: the % may be the effect or the level left; settings: Plasmodium falciparum
Plasmodium falciparum [3] = test: Inhibition of parasitaemia in ring-form development assay; format: functional, organism-based
Summary of the method: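 Ring-stage Itg2 cultures (2 mL) incubated with compound from 100× DMSO stocks. Medium changed at 24 h with inhibitor maintained. At 48 h, new ring forms per 1000 erythrocytes counted on Giemsa-stained smears and compared with 1% DMSO controls.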

MDCK = test: Compound was tested for inhibition of MDCK cell metabolism using MTT assay method.; format: functional, cell-based; settings: Canis lupus familiaris
Summary of the method: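 MDCK cells cultured overnight in phenol red-free RPMI with 1–100 μM compound (100× DMSO stocks); medium then replaced with MTT (1 mg/mL) for 2 h. Supernatant removed, ethanol added, absorbance read at 560 nm. Compared with cells given 1% DMSO overnight.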

Hemozoin [4] = test: Inhibition of hemoglobin degradation as percentage of organisms with dark swollen food vacuoles; 50-90%; format: functional; parameters: scale not given: the % may be the effect or the level left; settings: Plasmodium falciparum
Hemozoin [5] = test: Inhibition of hemoglobin degradation as percentage of organisms with dark swollen food vacuoles; 10-50%; format: functional; parameters: scale not given: the % may be the effect or the level left; settings: Plasmodium falciparum
Hemozoin [6] = test: Inhibition of hemoglobin degradation as percentage of organisms with dark swollen food vacuoles; 0-10%; format: functional; parameters: scale not given: the % may be the effect or the level left; settings: Plasmodium falciparum

SMILES | IC50 (Falcipain 2) [µM] | IC50 (Plasmodium falciparum [1]) [µM] | IC50 (Plasmodium falciparum [3]) [µM] | also measured
COc1ccc(C2CC3=Nc4ccc(Cl)cc4SC3=C(O)C2)cc1 (stereo not drawn) | 10 | – | – | –
COc1cccc(C2CC3=Nc4ccc(F)cc4SC3=C(O)C2)c1 (stereo not drawn) | 20 | – | – | –
OC1=C2Sc3cc(Cl)ccc3N=C2CCC1 | 40 | – | – | –
COc1cccc(C2CC3=Nc4ccc(Cl)cc4SC3=C(O)C2)c1 (stereo not drawn) | 20 | – | – | –
CC1(C)CC2=Nc3ccc(F)cc3S(=O)(=O)C2=C(O)C1 | 5 | 100 | 30 | Activity (Hemozoin [2]): > 90%; IC50 (MDCK): > 100 µM
COc1cccc(C2CC3=Nc4ccc(Cl)cc4SC3=C(O)C2)c1OC (stereo not drawn) | 10 | – | – | –
OC1=C2Sc3cc(F)ccc3N=C2CC(c2ccc(Cl)cc2)C1 (stereo not drawn) | 5 | 4 | 3 | IC50 (MDCK): > 100 µM; Activity (Hemozoin [4]): 90%
CC1(C)CC2=Nc3ccc(Cl)cc3S(=O)(=O)C2=C(O)C1 | 5 | 60 | 20 | Activity (Hemozoin [2]): > 90%; IC50 (MDCK): > 100 µM
O=S1(=O)C2=C(O)CC(c3ccccc3)CC2=Nc2ccc(Cl)cc21 (stereo not drawn) | 4 | 5 | 5 | Activity (Hemozoin [4]): 90%
COc1ccc(C2CC3=Nc4ccc(Cl)cc4SC3=C(O)C2)cc1OC (stereo not drawn) | 30 | – | – | –
COc1ccc(C2CC3=Nc4ccc(F)cc4SC3=C(O)C2)cc1OC (stereo not drawn) | 20 | – | – | –
O=S1(=O)C2=C(O)CC(c3ccc(Cl)cc3Cl)CC2=Nc2ccc(Cl)cc21 (stereo not drawn) | 30 | – | – | –
COc1ccc(C2CC3=Nc4ccc(F)cc4S(=O)(=O)C3=C(O)C2)cc1OC (stereo not drawn) | 5 | 3 | 1 | Activity (Hemozoin [5]): 50%
OC1=C2Sc3cc(F)ccc3N=C2CC(c2ccc(Cl)cc2Cl)C1 (stereo not drawn) | 10 | – | – | –
OC1=C2Sc3cc(Cl)ccc3N=C2CC(c2ccc(Cl)cc2)C1 (stereo not drawn) | 4 | 6 | 3 | Activity (Hemozoin [6]): < 10%; IC50 (MDCK): 10 µM
COc1cccc(C2CC3=Nc4ccc(Cl)cc4S(=O)(=O)C3=C(O)C2)c1OC (stereo not drawn) | 4 | 2 | 2 | Activity (Hemozoin [2]): > 90%; IC50 (MDCK): > 100 µM
COc1ccc(C2CC3=Nc4ccc(Cl)cc4S(=O)(=O)C3=C(O)C2)cc1 (stereo not drawn) | 30 | – | – | –
O=S1(=O)C2=C(O)CC(c3ccc(Cl)cc3)CC2=Nc2ccc(F)cc21 (stereo not drawn) | 5 | 4 | 6 | Activity (Hemozoin [5]): 50%
COc1cccc(C2CC3=Nc4ccc(F)cc4S(=O)(=O)C3=C(O)C2)c1 (stereo not drawn) | 5 | 3 | 3 | IC50 (MDCK): > 100 µM; Activity (Hemozoin [4]): 90%
COc1cccc(C2CC3=Nc4ccc(F)cc4SC3=C(O)C2)c1OC (stereo not drawn) | 20 | – | – | –
OC1=C2Sc3cc(F)ccc3N=C2CC(c2ccccc2)C1 (stereo not drawn) | 20 | – | – | –
CC1(C)CC2=Nc3ccc(Cl)cc3SC2=C(O)C1 | 30 | – | – | –
COc1ccc(C2CC3=Nc4ccc(Cl)cc4S(=O)(=O)C3=C(O)C2)cc1OC (stereo not drawn) | 50 | – | – | –
OC1=C2Sc3cc(Cl)ccc3N=C2CC(c2ccccc2)C1 (stereo not drawn) | 10 | – | – | –
CC1(C)CC2=Nc3ccc(F)cc3SC2=C(O)C1 | 60 | – | – | –
OC1=C2Sc3cc(Cl)ccc3N=C2CC(c2ccc(Cl)cc2Cl)C1 (stereo not drawn) | 10 | – | – | –
O=S1(=O)C2=C(O)CC(c3ccc(Cl)cc3)CC2=Nc2ccc(Cl)cc21 (stereo not drawn) | 4 | 8 | 4 | Activity (Hemozoin [5]): 50%
